Only some compounds are listed: those with a hit (about 1.5% of all), similar ones and a draw of the others.
Cneo AK release: Cryptococcus neoformans lysis via adenylate kinase release; C. neoformans lysis, adenylate kinase release luminescence, 4 h; normalised: neutral wells 0, clomiphene wells 100; lysis activity, % at 15 µM; hit rate 0.2% among 360,000; AID 651654;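 active = mean lysis activity across replicates of at least 80%, whatever share of replicates individually reach that level; inactive = mean lysis activity below 80%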
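Material: C. neoformans cells; Schedule: 4 h static compound exposure, 37 °C, read 1 h post-reagent; Measured by: adenylate kinase release luminescence; Read-out: signal increase indicating cell lysis; Controls: Clomiphene as positive lysis control.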
SUMO Mot1 rescue: blocks SUMOylation pathway, rescuing yeast Mot1-301 growth; S. cerevisiae Mot1-301 growth rescue, ATP luminescence, 38.5C; percent above DMSO median, 100 means doubled; growth rescue, % at 18.8 µM; hit rate 1% among 320,000;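 active = every valid replicate shows activation above 250% relative to neutral control wells; inactive = the rest, any valid replicate at or below 250%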;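 also: OY570 slx delta 5 strain wells were the positive control but not used for scaling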
C2C12 statin: suppression of simvastatin myotoxicity. C2C12 myotubes + simvastatin, ATP luminescence, 48 h; scaled: DMSO 0, geranylgeraniol control 100. rescue of ATP level, % at 7.49 µM. hit rate 0.78% among 330,000. AID 602340;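 active = mean ATP rescue above about 67%, or every replicate alone reaching that limit, limit read from the data, passing the limit was not always enough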;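 also: myotubes were challenged with 10 µM simvastatin during compound exposure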
Yeast Mot1 SUMO: SUMO pathway inhibitors in yeast Mot1-301 growth | shares compounds with SUMO Mot1 rescue | S. cerevisiae Mot1-301 galactose growth, ATP luminescence, 24 h; -100 = growth of slx-deleted rescue strain | growth activity, percent, % at 42 µM | 2,300 tested, under 10 active | AID 493004;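 active = Signal drops as the depositor expects, and the fitted half-maximal dose is no more than ten times the top valid tested dose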;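 also: more negative values mean stronger growth rescue toward the control strain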
Numbers without * were called inactive; i = inactive; x = no result shown; + = active, no number.

SMILES	Cneo AK release	SUMO Mot1 rescue	C2C12 statin	Yeast Mot1 SUMO
O=C(NC1CCCC1)C(c1cccs1)N(C(=O)c1ccno1)c1ccccc1 (configuration not stated)	-2	815*	x	0
CCC1(c2ccccc2)NC(=O)N(CC(=O)N(C)CC(=O)Nc2ccc(F)c(F)c2F)C1=O (configuration not stated)	x	609*	-9	1
Cc1onc(-c2ccccc2Cl)c1C(=O)N1C=CC(C(F)(F)F)=NCC1	x	-14	x	x
CCC(CO)N=CC1=C(O)CC(C)(C)CC1=O (configuration not stated)	4	1	-1	x
C[C@@H]1CCCCO[C@@H](CN(C)C(=O)Nc2ccc3c(c2)OCO3)[C@@H](C)CN([C@H](C)CO)C(=O)c2cc(NC(=O)CCCCCC(=O)Nc3ccccc3N)ccc2O1	-2	x	x	x
N#Cc1cccc(-c2ccc3c(c2)[C@H]2[C@H](CCN2S(=O)(=O)c2ccccc2F)[C@@H](CO)N3)c1	4	x	14	x
CN(C(=O)CSc1nnc(-c2ccc(OC(F)F)cc2)n1N)C1CCS(=O)(=O)C1 (configuration not stated)	x	-9	-2	x
COc1ccc(NC(=O)N(C)C[C@@H]2Oc3ccc(NS(=O)(=O)c4ccc(Cl)cc4)cc3C(=O)N([C@@H](C)CO)C[C@@H]2C)cc1	2	x	x	x
COc1ccc(S(=O)(=O)N[C@@H]2CC[C@@H](CC(=O)NCc3ccccc3F)O[C@H]2CO)cc1	7	x	4	x
FC(F)(F)c1nnc(-c2ccccc2)nc1Oc1ccc(Cl)cc1Cl	-2	739*	-17	0
C[C@@H]1CN([C@@H](C)CO)C(=O)c2cc(NC(=O)Nc3ccc4c(c3)OCO4)ccc2O[C@@H](C)CCCCO[C@@H]1CN(C)S(=O)(=O)c1cn(C)cn1	2	x	x	x
CN(C)C(=O)[C@@H]1[C@@H](CO)[C@@H]2Cn3c(ccc(-c4ccncc4)c3=O)[C@H]1N2CC1CCCC1	0	x	16	x
COc1ccc(OCC(=O)NCCCn2ccnc2)cc1	x	186	11	x
COc1cc2ncnc(NCc3ccccc3)c2cc1OC	1	3	-22	x
COc1ccccc1-n1nnnc1SCC(=O)Nc1ccccc1	2	-13	2	x
O=c1c2ccccc2c2ccccc2c(=O)n1-c1ccccc1	x	413*	x	0
Cc1ccc2nc(/C(C#N)=C\c3cc(O)ccc3[N+](=O)[O-])[nH]c2c1	x	503*	x	0
CC(=O)Nc1ccc(CN2CCCC(CO)(Cc3cccc(Cl)c3)C2)cc1 (configuration not stated)	-2	+	-4	0
COc1ccc(-c2nnc(SCC(=O)N3CCCCC3)o2)cc1	0	542*	19	0
Cc1cccn2c(=O)c3cc(C(=O)NCc4cccnc4)c(=N)n(C(C)C)c3nc12	-1	759*	-3	0
CCOC(=O)c1ccc(NC(=O)c2nc[nH]c2C(=O)N2CCc3ccccc3C2)cc1	-3	371*	6	0
O=S(=O)(NCc1ccccc1)c1ccc(S(=O)(=O)N(Cc2ccccn2)Cc2ccco2)cc1	-1	841*	-6	0
C[C@H]1CN([C@@H](C)CO)C(=O)c2cc(NC(=O)CCC(F)(F)F)ccc2O[C@@H]1CN(C)C(=O)Nc1ccc(F)cc1	54	x	-17	x
C[C@@H]1CCCCO[C@@H](CN(C)Cc2ccc(C(F)(F)F)cc2)[C@@H](C)CN([C@H](C)CO)C(=O)c2cc(NS(=O)(=O)c3cn(C)cn3)ccc2O1	-1	x	x	x
Cc1ccc(S(=O)(=O)Nc2ccc3c(c2)C(=O)N([C@H](C)CO)C[C@@H](C)[C@@H](CN(C)C(=O)c2ccncc2)OCCCC[C@H](C)O3)cc1	0	x	-19	x
SMILES	Cneo AK release	SUMO Mot1 rescue	C2C12 statin	Yeast Mot1 SUMO
CO[C@@H]1CN(C)C(=O)c2cc(NC(=O)C3CC3)ccc2OC[C@@H](C)N(C(=O)c2ccncc2)C[C@@H]1C	0	x	-1	x
CCOc1ccc(-c2nnc(SCC(=O)N3CCOCC3)o2)cc1	-1	-6	x	x
COc1ccc(-c2csc(NC(=O)CCS(=O)(=O)c3ccccc3)n2)c(OC)c1	x	454*	2	0
Cc1oc(C(C)(C)C)cc1C(=O)Nc1ccc2c(c1)OCO2	9	9	-17	x
C[C@H](CO)N1C[C@H](C)[C@@H](CN(C)Cc2ccc(C(=O)O)cc2)Oc2ccc(NS(=O)(=O)c3ccc(Cl)cc3)cc2CC1=O	x	x	-24	x
Oc1c(C=Nc2ccc(Cl)cn2)sc2ccccc12	x	-12	x	x
CCOC(=O)c1cc(C#N)c(SC)nc1-c1ccccc1	3	-15	-7	x
C#CCN([C@H](/C=C/C1CC1)[C@@H](O)Cc1ccccc1)[C@@H]1C(=O)N2[C@@H]1SC(C)(C)[C@@H]2C(=O)OC	4	x	x	x
CC(=O)Nc1ccc(S(=O)(=O)Nc2ncccn2)cc1	0	3	1	x
C/C=C/c1ccc2c(c1)O[C@@H](CN(C)CC1CC1)[C@@H](C)CN([C@H](C)CO)S2(=O)=O	x	x	5	x
COCC(=O)NC[C@H]1N[C@H](CO)[C@@H]1c1ccc(C2=CCCCC2)cc1	4	x	5	x
Cc1nc(SCc2c(F)cccc2Cl)n[nH]1	2	-8	-29	x
O=C(Cc1cccnc1)N[C@@H]1CC[C@@H](CCn2cc(-c3ccccc3F)nn2)O[C@@H]1CO	0	x	5	x
Cc1sc2nc(SCC(=O)NCCOCCO)n(C)c(=O)c2c1C	1	983*	13	0
Cc1ccc(N2C(=O)c3cccc4c(N5CCN(C)CC5)ccc(c34)C2=O)c2cccnc12	x	702*	x	-1
CCCCc1n[nH]c(=S)n1Cc1ccc(C)cc1	x	+	x	1
CO[C@@H]1CN(C)C(=O)c2cc(NS(=O)(=O)c3c(C)noc3C)ccc2OC[C@H](C)NC[C@@H]1C	0	x	16	x
O=C(N[C@H]1CC[C@@H](CCn2cc(C3(O)CCCC3)nn2)O[C@H]1CO)c1ccccc1F	0	x	12	x
CCCNC(=O)Nc1ccc2c(c1)C(=O)N(C)C[C@H](OC)[C@H](C)CN(C(=O)C1CCCCC1)[C@H](C)CO2	x	x	12	x
Cc1ccccc1Nc1cc(=O)oc2ccccc12	3	370*	1	1
O=C(Cc1ccc(-c2ccccc2)cc1)NCc1cccnc1	x	i	x	x
CN1C(=O)c2cc(NC(=O)C3CC3)ccc2OC[C@H]2O[C@H](CC(=O)NCCN3CCCC3)CC[C@@H]21	-3	x	-7	x
Cc1nc(-c2ccc(Cl)cc2)sc1C1(C)CC(c2c(Cl)cccc2Cl)=NO1 (configuration not stated)	3	421*	-3	0
COc1ccc(OCCC(=O)Nc2cc(C)on2)cc1	3	-12	-11	x
CC1(C)CC(=O)C(CC2C(=O)CC(C)(C)CC2=O)C(=O)C1	x	7	x	x
COc1ccc(NC(=O)N(C)C[C@H]2OCCCC[C@@H](C)Oc3ccc(NC(=O)C4CCCCC4)cc3C(=O)N([C@@H](C)CO)C[C@H]2C)cc1	80	x	x	x
Cc1ccc(NC(=O)COc2ccccc2C(=O)NCCN(C)C)cc1	x	800*	x	1
Cc1ccc(SC[C@H](C)CN2CC[C@H](C)CCC2=O)cc1	1	460*	-9	0
